From ChEMBL document CHEMBL1153776, “Synthesis and immunosuppressive activity of cyclolinopeptide A analogues containing homophenylalanine” (Eur J Med Chem, 2009)
The source made the active and inactive calls. The rule behind the calls is not given here. Non-standard residues stand in square brackets, D forms with d. Residues, ends and D or L forms follow the SMILES beside them. hPhe = N[C@@H](CCc1ccccc1)C(=O)O

Columns and labels:
[1] = system: Splenocyte; test: Immunosuppressive activity against sheep erythrocytes-induced humoral immune response in CBA mouse splenocyte assessed as inhibition antibody forming cells at 100 ug/ml after 4 days; assay type: functional; parameters: scale not given: the % may be the effect or the level left
In short: (§1)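 Donor CBA mice (12-week-old, both sexes) sensitized with 0.2 ml of 1% SRBC suspension; spleens harvested four days later, erythrocytes lysed with 0.83% ammonium chloride. Splenocytes (5 ×10⁶/ml/well) cultured with SRBC (0.1 ml of 0.005% suspension) plus peptides (DMSO, then medium). After four days, antibody-forming cells counted; mean AFC numbers from quadruplicate wells ± SE.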

[2] = Toxicity in mouse WEHI164 clone 13 cells at 100 ug/ml after 24 hrs by MTT assay; conditions: wehi-164, 24 h
In short: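 WEHI 164.13 cells exposed 24 h to peptides (DMSO then culture medium) or DMSO control solutions. Viability measured by MTT colorimetric method and expressed as percentage of OD relative to matching solvent dilutions (taken as 100%). Student's t-test for statistics.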

[3] = system: B; test: Immunosuppressive effect on CBA mouse B cells assessed as inhibition of mitogen-induced proliferation after 3 days by MTT assay; assay type: functional, cell-based
[4] = system: Splenocyte; test: Immunosuppressive activity against sheep erythrocytes-induced humoral immune response in CBA mouse splenocyte assessed as inhibition antibody forming cells after 4 days; assay type: functional, cell-based; in short: as §1
[5] = system: T-cell; test: Immunosuppressive effect on CBA mouse T cells assessed as inhibition of mitogen-induced proliferation at 100 ug/ml after 3 days by MTT assay; assay type: functional, cell-based

For CC[C@H](C)[C@@H]1NC(=O)[C@H](CC(C)C)NC(=O)[C@H](CCc2ccccc2)NC(=O)[C@H](Cc2ccccc2)NC(=O)[C@@H]2CCCN2C(=O)[C@@H]2CCCN2C(=O)[C@H](C(C)C)NC(=O)[C@H](CC(C)C)NC(=O)[C@H]([C@@H](C)CC)NC1=O (cyclo(F[hPhe]LIILVPP)), the Activity [1] was 92%, the Activity [2] was 47.19% and the Activity [3] was “Active”.

For CC[C@H](C)[C@@H]1NC(=O)[C@H](CC(C)C)NC(=O)[C@H](CCc2ccccc2)NC(=O)[C@H](CCc2ccccc2)NC(=O)[C@@H]2CCCN2C(=O)[C@@H]2CCCN2C(=O)[C@H](C(C)C)NC(=O)[C@H](CC(C)C)NC(=O)[C@H]([C@@H](C)CC)NC1=O (cyclo(IILVPP[hPhe][hPhe]L)), the Activity [3] was “Active” and the Activity [4] was “Active”.

For CC[C@H](C)[C@@H]1NC(=O)[C@H](CC(C)C)NC(=O)[C@H](Cc2ccccc2)NC(=O)[C@H](CCc2ccccc2)NC(=O)[C@@H]2CCCN2C(=O)[C@@H]2CCCN2C(=O)[C@H](C(C)C)NC(=O)[C@H](CC(C)C)NC(=O)[C@H]([C@@H](C)CC)NC1=O (cyclo(FLIILVPP[hPhe])), the Activity [1] was 94.5% and the Activity [5] was “Active”.
